Measurements published in ChEMBL document CHEMBL1123892, “Renin inhibitors based on novel dipeptide analogues. Incorporation of the dehydrohydroxyethylene isostere at the scissile bond” (J Med Chem, 1987).

Assays:
Renin = biological target: T1, Renin (Homo sapiens, UniProt P00797); test: Inhibition of human renin
T1 sequence (P00797 whole entry): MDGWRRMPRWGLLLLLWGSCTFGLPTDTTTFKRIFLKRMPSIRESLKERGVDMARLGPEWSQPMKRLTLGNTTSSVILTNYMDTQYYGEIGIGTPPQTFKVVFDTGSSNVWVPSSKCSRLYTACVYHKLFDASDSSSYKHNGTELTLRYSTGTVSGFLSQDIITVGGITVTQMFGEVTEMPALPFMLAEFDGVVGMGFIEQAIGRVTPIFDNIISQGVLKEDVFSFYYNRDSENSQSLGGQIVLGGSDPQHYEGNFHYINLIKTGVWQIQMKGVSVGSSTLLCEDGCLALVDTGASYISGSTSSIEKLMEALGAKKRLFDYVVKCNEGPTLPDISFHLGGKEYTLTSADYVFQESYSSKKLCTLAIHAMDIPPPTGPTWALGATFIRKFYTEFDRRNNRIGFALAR
How it was run: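 Purified human renal renin, 0.24 mGu, with pure human angiotensinogen (0.21 μM) at 37 °C in 0.135 M maleate pH 6.0 containing 3 mM EDTA, 1.4 mM PMSF, 0.44% BSA and 1% DMSO (final). At least three inhibitor concentrations bracketing the IC50 preincubated with enzyme 5 min, then 10.0 min reaction stopped by freezing. Angiotensin I read by RIA; IC50 by regression of percent inhibition.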

Renin (Homo sapiens) [1] = biological target: T2, Renin (Homo sapiens) (UniProt P00797); test: Compound was evaluated for percent inhibition of renin at a concentration of 5e-8M at 5 min pre-incubation time
T2 sequence (whole entry): T1 sequence (P00797 whole entry)
How it was run: (§1)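 Purified human renal renin with pure human angiotensinogen (0.21 μM final) in 0.135 M maleate buffer pH 6.0, 3 mM EDTA, 1.4 mM PMSF, 0.44% BSA, 1% DMSO. Inhibitor at one fixed concentration, preincubated with renin 5 or 60 min at 37 °C before substrate addition. Reaction then ran 10.0 min, stopped by freezing. Angiotensin I measured by radioimmunoassay; percent inhibition reported.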

Renin (Homo sapiens) [2] = biological target: T2, Renin (Homo sapiens); test: Compound was evaluated for percent inhibition of renin at a concentration of 5e-8M at 60 min pre-incubation time; how it was run: as §1
Renin (Homo sapiens) [3] = biological target: T2, Renin (Homo sapiens); test: Compound was evaluated for percent inhibition of renin at a concentration of 5E-8 M at 5 min pre-incubation time; how it was run: as §1
Renin (Homo sapiens) [4] = biological target: T2, Renin (Homo sapiens); test: Compound was evaluated for percent inhibition of renin at a concentration of 5E-8 M at 60 min pre-incubation time; how it was run: as §1
Renin (Homo sapiens) [5] = biological target: T2, Renin (Homo sapiens); test: Compound was evaluated for percent inhibition of renin at a concentration of 2.5*10e-8 M at 60 min preincubation time; how it was run: as §1
Renin (Homo sapiens) [6] = biological target: T2, Renin (Homo sapiens); test: Compound was evaluated for percent inhibition of renin at a concentration of 2.5*10e-8 M at 5 min pre-incubation time; how it was run: as §1
Renin (Homo sapiens) [7] = biological target: T2, Renin (Homo sapiens); test: Compound was evaluated for percent inhibition of renin at a concentration of 1E-8M at 60 min pre-incubation time; how it was run: as §1
Renin (Homo sapiens) [8] = biological target: T2, Renin (Homo sapiens); test: Compound was evaluated for percent inhibition of renin at a concentration of 1E-8M at 5 min pre-incubation time; how it was run: as §1
Renin (Homo sapiens) [9] = biological target: T2, Renin (Homo sapiens); test: Compound was evaluated for percent inhibition of renin at a concentration of 4E-7M at 5 min pre-incubation time; how it was run: as §1
Renin (Homo sapiens) [10] = biological target: T2, Renin (Homo sapiens); test: Compound was evaluated for percent inhibition of renin at a concentration of 4E-7M at 60 min pre-incubation time; how it was run: as §1

IC50 (Renin) | Structure (SMILES) | also measured
6000 nM | C=C(C[C@H](O)[C@H](CC(C)C)NC(=O)[C@H](C)NC(=O)[C@H](Cc1ccccc1)NC(=O)OC(C)(C)C)C(=O)N[C@H](O)CC(C)C | –
35 nM | CC(C)CNC(=O)[C@@](O)(CN)C[C@H](O)[C@H](CC1CCCCC1)NC(=O)[C@H](Cc1cnc[nH]1)NC(=O)[C@H](Cc1ccccc1)NC(=O)OC(C)(C)C | –
50 nM | C=C(C[C@H](O)[C@H](CC1CCCCC1)NC(=O)[C@H](C)NC(=O)[C@H](Cc1ccccc1)NC(=O)OC(C)(C)C)C(=O)NC | inhibition (Renin (Homo sapiens) [1]): 44%; inhibition (Renin (Homo sapiens) [2]): 37%
4 nM | C=C(C[C@H](O)[C@H](CC1CCCCC1)NC(=O)[C@H](CC(C)C)NC(=O)[C@H](Cc1ccccc1)NC(=O)OC(C)(C)C)C(=O)NCCC(C)C | –
50 nM | C=C(C[C@H](O)[C@H](CC1CCCCC1)NC(=O)[C@H](C)NC(=O)[C@H](Cc1ccccc1)NC(=O)OC(C)(C)C)C(=O)NCC1CCCCC1 | inhibition (Renin (Homo sapiens) [3]): 49%; inhibition (Renin (Homo sapiens) [4]): 53%
4 nM | C=C(C[C@H](O)[C@H](CC1CCCCC1)NC(=O)[C@H](Cc1c[nH]cn1)NC(=O)[C@H](Cc1ccccc1)NC(C)=O)C(=O)NCCC(C)C | –
40 nM | CNC(=O)C1(C[C@H](O)[C@H](CC2CCCCC2)NC(=O)[C@H](C)NC(=O)[C@H](Cc2ccccc2)NC(=O)OC(C)(C)C)CO1 (stereo partly drawn) | –
25 nM | CC(C)CCNC(=O)C1(C[C@H](O)[C@H](CC2CCCCC2)NC(=O)[C@H](C)NC(=O)[C@H](Cc2ccccc2)NC(=O)OC(C)(C)C)CO1 (stereo partly drawn) | inhibition (Renin (Homo sapiens) [5]): 61%; inhibition (Renin (Homo sapiens) [6]): 66%
2 nM | C=C(C[C@H](O)[C@H](CC1CCCCC1)NC(=O)[C@H](Cc1c[nH]cn1)NC(=O)[C@H](Cc1ccccc1)NC(=O)OC(C)(C)C)C(=O)NCC(C)C | –
15 nM | CC(C)CNC(=O)[C@](O)(CN)C[C@H](O)[C@H](CC1CCCCC1)NC(=O)[C@H](Cc1c[nH]cn1)NC(=O)[C@H](Cc1ccccc1)NC(=O)OC(C)(C)C | –
10 nM | C=C(C[C@H](O)[C@H](CC1CCCCC1)NC(=O)[C@H](C)NC(=O)[C@H](Cc1ccccc1)NC(=O)OC(C)(C)C)C(=O)NCCC(C)C | inhibition (Renin (Homo sapiens) [7]): 31%; inhibition (Renin (Homo sapiens) [8]): 38%
5.5 nM | CC(C)CCNC(=O)[C@@](C)(O)C[C@H](O)[C@H](CC1CCCCC1)NC(=O)[C@H](Cc1c[nH]cn1)NC(=O)[C@H](Cc1ccccc1)NC(=O)OC(C)(C)C | –
200 nM | C=C(C[C@H](O)[C@H](CC(C)C)NC(=O)[C@H](C)NC(=O)[C@H](Cc1ccccc1)NC(=O)OC(C)(C)C)C(=O)NCCC(C)C | –
50 nM | CC(C)CCNC(=O)[C@](C)(O)C[C@H](O)[C@H](CC1CCCCC1)NC(=O)[C@H](Cc1c[nH]cn1)NC(=O)[C@H](Cc1ccccc1)NC(=O)OC(C)(C)C | –
0.8 nM | CC(C)CNC(=O)[C@](O)(CCl)C[C@H](O)[C@H](CC1CCCCC1)NC(=O)[C@H](Cc1cnc[nH]1)NC(=O)[C@H](Cc1ccccc1)NC(=O)OC(C)(C)C | –
400 nM | C=C(C[C@H](O)[C@H](CC(C)C)NC(=O)[C@H](C)NC(=O)[C@H](Cc1ccccc1)NC(=O)OC(C)(C)C)C(=O)NCC(C)C | inhibition (Renin (Homo sapiens) [9]): 48%; inhibition (Renin (Homo sapiens) [10]): 43%
1 nM | CC(C)CNC(=O)[C@](O)(CN=[N+]=[N-])C[C@H](O)[C@H](CC1CCCCC1)NC(=O)[C@H](Cc1cnc[nH]1)NC(=O)[C@H](Cc1ccccc1)NC(=O)OC(C)(C)C | –

IC50 (Renin) | Structure (SMILES) | also measured
20 nM | CC(C)CNC(=O)[C@@](O)(CCl)C[C@H](O)[C@H](CC1CCCCC1)NC(=O)[C@H](Cc1c[nH]cn1)NC(=O)[C@H](Cc1ccccc1)NC(=O)OC(C)(C)C | –
1.5 nM | C=C(C[C@H](O)[C@H](CC1CCCCC1)NC(=O)[C@H](Cc1c[nH]cn1)NC(=O)[C@H](Cc1ccccc1)NC(=O)OC(C)(C)C)C(=O)NCCC(C)C | –
2000 nM | C=C(C[C@H](O)[C@H](CC1CCCCC1)NC(=O)[C@H](Cc1c[nH]cn1)NC(=O)[C@H](CO)NC(=O)OC(C)(C)C)C(=O)NCCC(C)C | –
3 nM | C=C(C[C@H](O)[C@H](CC1CCCCC1)NC(=O)[C@H](Cc1c[nH]cn1)NC(=O)[C@H](Cc1ccccc1)NC(=O)OCC)C(=O)NCCC(C)C | –
25 nM | C=C(C[C@H](O)[C@H](CC1CCCCC1)NC(=O)[C@H](C)NC(=O)[C@H](Cc1ccccc1)NC(=O)OC(C)(C)C)C(=O)NCC(C)(C)CN(C)C | –
2 nM | C=C(C[C@H](O)[C@H](CC1CCCCC1)NC(=O)[C@H](Cc1c[nH]cn1)NC(=O)[C@H](Cc1ccccc1)NC(=O)CC(C)(C)C)C(=O)NC | –
20 nM | CC(C)CNC(=O)[C@@](O)(CN=[N+]=[N-])C[C@H](O)[C@H](CC1CCCCC1)NC(=O)[C@H](Cc1cnc[nH]1)NC(=O)[C@H](Cc1ccccc1)NC(=O)OC(C)(C)C | –
400 nM | C=C(C[C@H](O)[C@H](CC1CCCCC1)NC(=O)[C@H](C)NC(=O)[C@H](Cc1ccccc1)NC(=O)OC(C)(C)C)C(=O)NCCN(C)C | –
100 nM | C=C(C[C@H](O)[C@H](CC1CCCCC1)NC(=O)C(Cc1c[nH]cn1)NC(=O)C(C)(O)c1ccccc1)C(=O)NCCC(C)C (stereo partly drawn) | –
5 nM | C=C(C[C@H](O)[C@H](CC1CCCCC1)NC(=O)[C@H](CC(C)C)NC(=O)[C@H](Cc1ccccc1)NC(=O)OCC)C(=O)NCC(C)C | –
8.5 nM | C=C(C[C@H](O)[C@H](CC1CCCCC1)NC(=O)[C@H](Cc1ccccc1)NC(=O)[C@H](Cc1ccccc1)NC(=O)OC(C)(C)C)C(=O)NCC(C)(C)CN(C)C | –
10 nM | C=C(C[C@H](O)[C@H](CC1CCCCC1)NC(=O)[C@H](C)NC(=O)[C@H](Cc1ccccc1)NC(=O)OC(C)(C)C)C(=O)NCC(C)C | –
10 nM | C=C(C[C@H](O)[C@H](CC1CCCCC1)NC(=O)[C@H](CC(C)C)NC(=O)[C@H](Cc1ccccc1)NC(=O)OCC)C(=O)NCC(C)(C)CN(C)C | –
150 nM | C=C(C[C@H](O)[C@H](CC1CCCCC1)NC(=O)[C@H](C)NC(=O)[C@H](Cc1ccccc1)NC(=O)OC(C)(C)C)C(=O)NCCc1ccccc1 | –
5 nM | C=C(C[C@H](O)[C@H](CC1CCCCC1)NC(=O)[C@H](Cc1c[nH]cn1)NC(=O)[C@H](Cc1ccccc1)NC(=O)OC(C)(C)C)C(=O)NCC(C)(C)CN(C)C | –
30 nM | CC(C)CNC(=O)[C@](O)(CC(C)C)C[C@H](O)[C@H](CC1CCCCC1)NC(=O)[C@H](Cc1c[nH]cn1)NC(=O)[C@H](Cc1ccccc1)NC(=O)OC(C)(C)C | –
